Experimental data as given in PubChem BioAssay.
Activity calls are given as the source filed them.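 The calls were made as follows, unless noted: active = viability at or below 10% of carrier control in both of two separate runs; inconclusive = viability at or below 10% in only one of the two runs; inactive = the rest.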

What was measured:
[1] = reducers of endogenous Her2 protein level, primary screen, SKBR3 breast tumor cells, AlphaScreen, ATP viability (AID 461;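 active = Her2 level under about 52% in both replicate screens, with viability over 70% of control, limit read from the data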;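 as to Her2 level: lower value means less Her2 protein in the cells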;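 as to viability: percent of carrier control wells set as 100% viability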); conditions: 18-24 h, measured here: SKBR3 viability, ATP luminescence, at 10 µM
[2] = target: Receptor tyrosine-protein kinase erbB-2 (Homo sapiens) (UniProt P04626); experiment: as above; conditions: 18-24 h, at 10 µM, stronger effect = lower value
[3] = SK-BR-3 cell growth inhibitors, pilot screen, 24 h, human (AID 572); conditions: SK-BR-3 viability, CellTiter-Glo luminescence, at 10 µM, stronger effect = lower value;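 also: compound exposure lasted between 18 and 24 h rather than exactly 24 h; 100% = carrier-treated control wells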
[4] = HUVEC growth inhibition – cell-based, human, primary screen (AID 575;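 active = viability at or below 30% in both replicate assays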;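 also: 100% = median of untreated cell wells with 0.1% DMSO on each plate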); conditions: HUVEC proliferation, CellTiter-Glo luminescence, 72 h; at 10 µM; stronger effect = lower value
Summary of the method: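 Timing: 72 h treatment at 37 °C; material: HUVEC primary cells; technique: CellTiter-Glo luminescence measuring cellular ATP; controls: vehicle and MePR control wells; measure: percent of median DMSO-control luminescence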

[5] = growth inhibitors of H69AR lung tumor, primary screen, human, duplicate replicates (AID 580;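 active = viability at or under a set limit in both replicates, limit being median viability minus 3 SD, cut at about 48% in these data, passing the limit was not always enough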;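 also: 100% = mean luminescence of untreated wells and 0% = no signal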); conditions: H69AR lung tumor cells viability, ATP luminescence, 72 h; at 10 µM; stronger effect = lower value
[6] = reversal of MRP1-mediated doxorubicin resistance, pilot screen, H69AR cells, doxorubicin co-treatment (AID 601;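 active = viability loss from added drug above about 55%, and viability with drug at most 40%, in both replicates, limit read from the data, passing the limit was not always enough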); conditions: CellTiter-Glo, 72 h, at 10 µM; for differential viability (reversal): stronger effect = higher value
[7] = 384-well plate pilot, post-Golgi transport modulator project, inhibition of yeast transport mutant growth (AID 636; in the data active = inhibition above about 31%); conditions: absorbance 615 nm, about 18 h, stronger effect = higher value
[8] = growth suppression of yeast trafficking mutant, preliminary HTS, modulators of trafficking downstream of Golgi apparatus project, 1536-format plate, OD 615 nm (AID 637; in the data active = inhibition above about 30%); conditions: yeast transport mutant growth, absorbance 615 nm, 18 h; stronger effect = higher value
[9] = H69AR cells + 2 uM doxorubicin, measured here: viability with 2 uM doxorubicin, stronger effect = lower value
[10] = H69AR cells, compound alone cytotoxicity

Chain of Receptor tyrosine-protein kinase erbB-2 (Homo sapiens) (P04626 whole entry, looked up): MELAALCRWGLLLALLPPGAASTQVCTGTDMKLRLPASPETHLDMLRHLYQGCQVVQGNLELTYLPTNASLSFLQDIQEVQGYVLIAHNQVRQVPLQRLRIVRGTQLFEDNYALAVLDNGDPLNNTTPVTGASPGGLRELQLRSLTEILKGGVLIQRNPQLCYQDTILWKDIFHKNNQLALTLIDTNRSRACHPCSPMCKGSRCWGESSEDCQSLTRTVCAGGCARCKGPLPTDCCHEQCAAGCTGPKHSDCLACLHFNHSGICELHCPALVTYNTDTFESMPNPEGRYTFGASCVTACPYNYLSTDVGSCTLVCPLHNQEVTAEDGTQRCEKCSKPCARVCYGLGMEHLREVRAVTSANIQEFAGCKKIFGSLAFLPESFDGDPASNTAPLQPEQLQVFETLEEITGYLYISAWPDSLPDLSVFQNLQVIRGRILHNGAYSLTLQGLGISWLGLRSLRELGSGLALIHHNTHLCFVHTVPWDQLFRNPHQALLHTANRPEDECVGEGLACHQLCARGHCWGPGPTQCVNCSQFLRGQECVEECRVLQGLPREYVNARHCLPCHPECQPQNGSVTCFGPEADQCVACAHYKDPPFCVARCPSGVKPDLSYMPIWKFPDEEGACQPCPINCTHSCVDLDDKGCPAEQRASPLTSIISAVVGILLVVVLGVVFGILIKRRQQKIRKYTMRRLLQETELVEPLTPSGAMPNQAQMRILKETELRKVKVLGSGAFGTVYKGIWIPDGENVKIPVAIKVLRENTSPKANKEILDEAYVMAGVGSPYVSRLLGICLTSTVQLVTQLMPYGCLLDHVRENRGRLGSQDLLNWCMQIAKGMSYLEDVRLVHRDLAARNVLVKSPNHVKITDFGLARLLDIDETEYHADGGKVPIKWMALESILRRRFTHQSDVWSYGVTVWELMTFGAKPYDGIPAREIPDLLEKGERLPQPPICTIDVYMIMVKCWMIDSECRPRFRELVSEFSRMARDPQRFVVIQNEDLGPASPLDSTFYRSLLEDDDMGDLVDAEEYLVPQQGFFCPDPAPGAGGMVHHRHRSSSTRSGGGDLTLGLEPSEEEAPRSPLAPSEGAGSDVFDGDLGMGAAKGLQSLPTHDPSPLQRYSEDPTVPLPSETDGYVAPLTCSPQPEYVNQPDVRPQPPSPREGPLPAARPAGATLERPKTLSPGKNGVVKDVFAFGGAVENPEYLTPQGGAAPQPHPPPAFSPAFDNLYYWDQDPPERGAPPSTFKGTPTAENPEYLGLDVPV

| SMILES | viability [1] [%] | Her2 level [2] | viability [3] | viability [4] | viability [5] | differential viability (reversal) ([6]; H69AR cells + 2 uM doxorubicin) | viability [6, 9] [%] | viability [6, 10] [%] | inhibition [7] | inhibition [8] |
| --- | --- | --- | --- | --- | --- | --- | --- | --- | --- | --- |
| COC(=O)CCc1c(C)c(C#N)c2nc3ccccc3n2c1N1CCCC1 | 100 | 84% (inactive) | 100% (inactive) | 98.1% (inactive) | 73.2% (inactive) | 45.5% (inactive) | 27.7 | 73.2 | -8.24% (inactive) | 8.67% (inactive) |
| CCCNCC(O)COc1ccccc1C(=O)CCc1ccccc1 (centres undefined) | 97 | 100% (inactive) | 97% (inactive) | 97.2% (inactive) | 87.1% (inactive) | 2.24% (inactive) | 84.8 | 87.1 | – | – |
| CCN(CC)CCNC(=O)c1cc(S(C)(=O)=O)ccc1OC | 114 | 95% (inactive) | 114% (inactive) | 102% (inactive) | 111% (inactive) | 14.5% (inactive) | 96.1 | 111 | – | – |
| CCOC(=O)N1CCN(S(=O)(=O)c2cc(Cl)ccc2Cl)CC1 | 106 | 94.5% (inactive) | 106% (inactive) | 90.7% (inactive) | 85% (inactive) | 2.05% (inactive) | 83 | 85 | -3.38% (inactive) | -0.32% (inactive) |
| CC(=O)NC1(c2nnnn2CCOC(=O)Nc2ccc(Cl)cc2)CCCCC1 | 112 | 89% (inactive) | 112% (inactive) | 98.5% (inactive) | 98.5% (inactive) | 13% (inactive) | 85.4 | 98.5 | -3.29% (inactive) | 8.69% (inactive) |
| Cc1cc(C)n2cc(CSc3nnnn3-c3ccc(Cl)cc3)nc2n1 | 89.5 | 89% (inactive) | 89.5% (inactive) | 94.1% (inactive) | 97.6% (inactive) | 7.13% (inactive) | 90.5 | 97.6 | -1.73% (inactive) | 0.65% (inactive) |
| CCCC(=O)O[C@]1(C(=O)CCl)[C@@H](C)C[C@H]2[C@@H]3CCC4=CC(=O)C=C[C@]4(C)[C@@]3(F)C(=O)C[C@@]21C | 88.5 | 122% (inactive) | 88.5% (inactive) | 81.2% (inactive) | 87.8% (inactive) | 6.43% (inactive) | 81.4 | 87.8 | – | – |
| O=C(c1ccco1)N1CCN(c2cccc(Cl)c2)CC1 | 101 | 103% (inactive) | 101% (inactive) | 88.1% (inactive) | 97.9% (inactive) | 5.25% (inactive) | 92.7 | 97.9 | -0.93% (inactive) | -9.68% (inactive) |
| O=C(Cn1cnc2c(nnn2-c2ccc(F)cc2)c1=O)N1CCCc2ccccc21 | 101 | 117% (inactive) | 101% (inactive) | 90.5% (inactive) | 103% (inactive) | 16.3% (inactive) | 86.6 | 103 | -9.59% (inactive) | -2.7% (inactive) |
| Cc1cc(C)nc(NS(=O)(=O)c2ccc(N)cc2)n1 | 104 | 110% (inactive) | 104% (inactive) | 83.1% (inactive) | 86.7% (inactive) | 7.25% (inactive) | 79.4 | 86.7 | – | – |
| CCN(CC)C(=O)CSc1nc2ccccc2c(=O)n1CCC(=O)NCc1ccc(F)cc1 | 93 | 105% (inactive) | 93% (inactive) | 98.3% (inactive) | 92.7% (inactive) | 3.08% (inactive) | 89.6 | 92.7 | 4.34% (inactive) | 20.2% (inactive) |
| CCC1(CC)NC(=O)NC1=O | 110 | 90% (inactive) | 110% (inactive) | 85% (inactive) | 105% (inactive) | 14.9% (inactive) | 90.1 | 105 | -4.74% (inactive) | 3.11% (inactive) |
| CCCC(=O)O[C@]1(C(=O)COC(C)=O)CC[C@H]2[C@@H]3C[C@H](F)C4=CC(=O)C=C[C@]4(C)[C@@]3(F)[C@@H](O)C[C@@]21C | 95 | 97.5% (inactive) | 95% (inactive) | 96.9% (inactive) | 95.6% (inactive) | -8.84% (inactive) | 104 | 95.6 | – | – |
| O=C(CCCN1CC=C(n2c(=O)[nH]c3ccccc32)CC1)c1ccc(F)cc1 | 77 | 103% (inactive) | 77% (inactive) | 98.4% (inactive) | 86.2% (inactive) | 11.1% (inactive) | 75.1 | 86.2 | – | – |
| CN1CCN2c3ccccc3Cc3ccccc3C2C1 (centres undefined) | 82.5 | 117% (inactive) | 82.5% (inactive) | 73.4% (inactive) | 90.2% (inactive) | 1.02% (inactive) | 89.1 | 90.2 | – | – |
| Cc1nc2ccccc2c2c1C(=O)N(CCC1=CCCCC1)C2=O | 83.5 | 87% (inactive) | 83.5% (inactive) | 103% (inactive) | 88.4% (inactive) | -1.33% (inactive) | 89.7 | 88.4 | -3.42% (inactive) | -1.17% (inactive) |
| C[C@]12CCC(=O)C=C1CC[C@@H]1[C@@H]2C(=O)C[C@@]2(C)[C@H]1CC[C@]2(O)C(=O)CO | 82.5 | 110% (inactive) | 82.5% (inactive) | 98% (inactive) | 101% (inactive) | 12.6% (inactive) | 88.8 | 101 | – | – |
| C[C@@H]1C[C@H]2[C@@H]3CCC4=CC(=O)C=C[C@]4(C)[C@@]3(F)[C@@H](O)C[C@]2(C)[C@@]1(O)C(=O)COP(=O)(O)O | 99 | 125% (inactive) | 99% (inactive) | 102% (inactive) | 97.9% (inactive) | -24.3% (inactive) | 122 | 97.9 | – | – |

| SMILES | viability [1] [%] | Her2 level [2] | viability [3] | viability [4] | viability [5] | differential viability (reversal) ([6]; H69AR cells + 2 uM doxorubicin) | viability [6, 9] [%] | viability [6, 10] [%] | inhibition [7] | inhibition [8] |
| --- | --- | --- | --- | --- | --- | --- | --- | --- | --- | --- |
| CN(CCO)CC(O)Cn1cnc2c1c(=O)n(C)c(=O)n2C (centres undefined) (tested in a mixture with another compound) | 87 | 88.5% (inactive) | 87% (inactive) | 94.1% (inactive) | 83.6% (inactive) | -2.31% (inactive) | 85.9 | 83.6 | – | – |
| CC(NC(=O)Nc1ccccc1)C(c1cccs1)N1CCOCC1 (centres undefined) | 108 | 107% (inactive) | 108% (inactive) | 99.5% (inactive) | 110% (inactive) | 16.3% (inactive) | 93.5 | 110 | -0.38% (inactive) | 4.83% (inactive) |
| Nc1ccc2[nH]ncc2c1 | 80.5 | 106% (inactive) | 80.5% (inactive) | 84.1% (inactive) | 100% (inactive) | -6.96% (inactive) | 107 | 100 | – | – |
| Cc1cccc(CN2CCN(C(c3ccccc3)c3ccc(Cl)cc3)CC2)c1 (centres undefined) | 83 | 93.5% (inactive) | 83% (inactive) | 96.4% (inactive) | 96.8% (inactive) | 1.06% (inactive) | 95.8 | 96.8 | – | – |
| CC(C(=O)N1CCCCC1)n1sc2ccccc2c1=O (centres undefined) | 119 | 102% (inactive) | 119% (inactive) | 88% (inactive) | 87.4% (inactive) | 3.18% (inactive) | 84.3 | 87.4 | -1.71% (inactive) | 11.4% (inactive) |
| COc1ccc(-c2coc3cc(O)cc(O)c3c2=O)cc1 | 118 | 99% (inactive) | 118% (inactive) | 84.2% (inactive) | 68.8% (inactive) | -27% (inactive) | 95.8 | 68.8 | – | – |
| CN(C)CCOC(C)(c1ccccc1)c1ccccn1 (centres undefined) | 79.5 | 120% (inactive) | 79.5% (inactive) | 113% (inactive) | 93.5% (inactive) | -11.6% (inactive) | 105 | 93.5 | – | – |
| COc1ccc([C@@H]2Sc3ccccc3N(CCN(C)C)C(=O)[C@@H]2OC(C)=O)cc1 | 76 | 106% (inactive) | 76% (inactive) | 100% (inactive) | 92.1% (inactive) | -11.2% (inactive) | 103 | 92.1 | – | – |
| CCCC(CCC)C(=O)OC1C[C@H]2CC[C@@H](C1)[N+]2(C)C (some centres undefined) | 112 | 95.5% (inactive) | 112% (inactive) | 108% (inactive) | 94% (inactive) | 9.01% (inactive) | 85 | 94 | – | – |
| CC1CCc2cc(F)cc3c(=O)c(C(=O)O)cn1c23 (centres undefined) | 104 | 100% (inactive) | 104% (inactive) | 98.5% (inactive) | 104% (inactive) | 4.35% (inactive) | 99.2 | 104 | – | – |
| Clc1ccc(Cn2c(CN3CCCC3)nc3ccccc32)cc1 | 92.5 | 112% (inactive) | 92.5% (inactive) | 85.5% (inactive) | 73.3% (inactive) | -12.6% (inactive) | 85.9 | 73.3 | – | – |
| Nc1ccc(S(=O)(=O)NC(=O)c2ccccc2)cc1 | 104 | 100% (inactive) | 104% (inactive) | 90% (inactive) | 98.5% (inactive) | 6.16% (inactive) | 92.4 | 98.5 | – | – |
| CCOC(=O)N1CCC(N2C(=O)c3ccc(C(=O)NCc4ccco4)cc3C2=O)CC1 | 95.5 | 94% (inactive) | 95.5% (inactive) | 79.6% (inactive) | 85.9% (inactive) | 4.97% (inactive) | 81 | 85.9 | 0% (inactive) | -0.17% (inactive) |
| CC(C)CCNC(=O)[C@H](CC(C)C)NC(=O)[C@H]1O[C@@H]1C(=O)O | 104 | 112% (inactive) | 104% (inactive) | 95.9% (inactive) | 100% (inactive) | 5.67% (inactive) | 94.5 | 100 | – | – |
| CCn1cc(C(=O)O)c(=O)c2cnc(N3CCNCC3)nc21 | 108 | 102% (inactive) | 108% (inactive) | 96.5% (inactive) | 107% (inactive) | 16.4% (inactive) | 90.9 | 107 | – | – |
| CCCCc1c(O)nc(SCCN(C)C)n(-c2ccccc2)c1=O | 93.5 | 110% (inactive) | 93.5% (inactive) | 99.5% (inactive) | 102% (inactive) | 2.55% (inactive) | 99 | 102 | -1.18% (inactive) | 2.62% (inactive) |
| CC[N+](C)(C)Cc1ccccc1Br | 102 | 92% (inactive) | 102% (inactive) | 107% (inactive) | 98.8% (inactive) | -4.18% (inactive) | 103 | 98.8 | – | – |
| CCCCOc1ccc(OCCCN2CCOCC2)cc1 | 96.5 | 108% (inactive) | 96.5% (inactive) | 91.7% (inactive) | 103% (inactive) | 7.79% (inactive) | 95.2 | 103 | – | – |
